Assay [1] addresses T1, Sphingomyelin phosphodiesterase (Homo sapiens, UniProt P17405).
T1 sequence (P17405 whole entry): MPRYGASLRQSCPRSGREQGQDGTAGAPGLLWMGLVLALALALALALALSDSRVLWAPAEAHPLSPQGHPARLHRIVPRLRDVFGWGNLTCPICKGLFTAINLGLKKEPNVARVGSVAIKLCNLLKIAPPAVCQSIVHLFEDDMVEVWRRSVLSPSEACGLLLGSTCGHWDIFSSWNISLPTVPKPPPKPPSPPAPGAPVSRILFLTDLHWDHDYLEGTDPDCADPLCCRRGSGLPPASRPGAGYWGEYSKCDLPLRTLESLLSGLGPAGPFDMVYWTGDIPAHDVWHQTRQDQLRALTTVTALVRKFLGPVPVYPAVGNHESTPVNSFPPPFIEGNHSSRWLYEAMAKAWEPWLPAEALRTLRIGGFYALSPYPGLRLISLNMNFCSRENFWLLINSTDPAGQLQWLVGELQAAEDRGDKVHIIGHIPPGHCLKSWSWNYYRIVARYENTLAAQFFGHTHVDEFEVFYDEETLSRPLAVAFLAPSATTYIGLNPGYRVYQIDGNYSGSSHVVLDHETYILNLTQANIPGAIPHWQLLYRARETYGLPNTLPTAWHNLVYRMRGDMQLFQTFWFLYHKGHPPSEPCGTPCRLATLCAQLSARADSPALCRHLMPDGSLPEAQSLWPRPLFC
The assay can be described thus: Inhibition of mmLDL-stimulated acid sphingomyelinase in human PBMC lysates using BODIPY FL C5-sphingomyelin as substrate preincubated for 30 mins followed by mmLDL stimulation measured after 2 hrs by HPLC method.

Assay [2] deals with PBMC. Nature of the assay: Inhibition of mmLDL-stimulated apoptosis in human PBMC assessed as apoptotic cells at 2 uM preincubated for 30 mins followed by mmLDL stimulation measured after 4 hrs by YO-PRO-1/Hoechst 33342 staining based assay (reference value: 100%). The format is functional. The arrangement: scale not given: the % may be the effect or the level left. The gist of the method: (§1)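 PBMC pre-incubated 30 min with 2 μM compound, then stimulated with mmLDL (27 μg/mL; line 5) or TNFalpha (3 ng/mL; line 1) for 4 h. Apoptotic cells stained with YO-PRO-1 and all cells with Hoechst 33342. Each plate had control, stimulus, compound alone and compound plus stimulus; n = 3. Values are on a 0% (untreated control, corrected for spontaneous apoptosis) to 100% (stimulus alone) scale; means ± SE.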

In assay [3] the test system is PBMC. The assay can be described thus: Inhibition of TNFalpha-stimulated apoptosis in human PBMC assessed as apoptotic cells at 2 uM preincubated for 30 mins followed by TNFalpha stimulation measured after 4 hrs by YO-PRO-1/Hoechst 33342 staining based assay relative to control. The class given is functional. Details: scale not given: the % may be the effect or the level left. The gist of the method:
as §1

In assay [4] the target is T2, Sphingomyelin phosphodiesterase (Homo sapiens) (UniProt P17405).
T2 sequence (whole entry): T1 sequence (P17405 whole entry)
The assay can be described thus: Inhibition of mmLDL-stimulated acid sphingomyelinase in human PBMC lysates assessed as enzyme residual activity at 25 uM using BODIPY FL C5-sphingomyelin as substrate preincubated for 30 mins followed by mmLDL stimulation measured after 2 hrs by HPLC method.

Assay [5] addresses T2, Sphingomyelin phosphodiesterase (Homo sapiens). Nature of the assay: Inhibition of mmLDL-stimulated acid sphingomyelinase in human PBMC lysates at 0.5 to 50 uM preincubated for 30 mins followed by mmLDL stimulation measured after 4 hrs by YO-PRO-1/Hoechst 33342 staining based assay.

The text below walks through data of ChEMBL document CHEMBL4152184, “NB 06: From a simple lysosomotropic aSMase inhibitor to tools for elucidating the role of lysosomes in signaling apoptosis and LPS-induced inflammation” (Eur J Med Chem, 2018).

pIC50: −log10 of the molar value. Active and inactive are the calls of the source. No cut-off for these calls is given here.

As to `COc1ccc(CC(=O)N(C)CCN2c3ccccc3CCc3ccccc32)cc1`, the negative-log IC50 (pIC50) – broadly, the negative decadic logarithm of the IC50, by convention in mol/L – in assay [1] was under 3.60. The Activity in assay [2] is 94%; in assay [3] it was 90%.

As to `COc1ccc(CCN2CCCN(C3c4ccccc4CCc4ccccc43)C2)cc1`, the Activity in assay [2] worked out at 27%; in assay [3], 17%.

`COc1ccc(CCN(C)CCCN2c3ccccc3Sc3ccccc32)cc1`: the pIC50 in assay [1] is 5.05. Also, the Activity in assay [2] is listed as 100%.

Compound `COc1ccc(CCNCCNc2cccc3ccccc23)cc1` showed a pIC50 in assay [1] of 3.94. Also, in assay [2], the Activity amounted to 87%.

For `COc1ccc(CCN(C)CCCN(c2ccccc2)c2ccccc2)cc1`, the pIC50 in assay [1] is under 3.60. In assay [2], the Activity was determined as 35%.

For `COc1ccc(Cn2c(=O)[nH]c3ccccc3c2=O)cc1`, in assay [1], the negative logarithm of the IC50 (pIC50) was under 3.60. Also, the Activity in assay [2] stood at 57%; in assay [3] it was 59%.

On to `COc1ccc(CCN(C)CCN2c3ccccc3Sc3ccccc32)cc1`, for which the Activity in assay [2] and in assay [3] was 25% throughout.

`COc1ccc(CCN(C)CCCN2c3ccccc3Oc3ccccc32)cc1OC` had a negative-log IC50 (pIC50) in assay [1] of 4.89. In assay [2], the Activity was 36%.

The compound `COc1ccc(CC(=O)N(C)CCCN2c3ccccc3Sc3ccc(Cl)cc32)cc1OC` showed a negative logarithm of the IC50 (pIC50) in assay [1] of under 3.60. In addition, the Activity in assay [2] is 41%.

For `COc1ccc(CCN2[C@H](C)CN(CCCn3c4ccccc4c4ccccc43)C[C@@H]2C)cc1`, the Activity in assay [2] was 25%; in assay [3], 0%.

In the case of `CNCCCN1c2ccccc2CCc2ccccc21`, in assay [4], the Activity was determined as 20%.

In the case of `COc1ccc(CCN2CCN(CCn3c4ccccc4c4ccccc43)CC2)cc1`, the Activity in assay [2] came out at 14%; in assay [3] it was 16%.

With `COc1ccc(CCN(C)CCCN2c3ccccc3Sc3ccccc32)cc1OC`, in assay [1], the negative-log IC50 (pIC50) was 4.80. The Activity in assay [2] was 52%.

`COc1ccc(CC(=O)N(C)CCCn2c3ccccc3c3ccccc32)cc1` showed a pIC50 in assay [1] of under 3.60. Moreover, the Activity in assay [2] amounted to 100%.

With `COc1ccc(CCN2CCn3c4c(c5ccccc53)CCCC42)cc1` (stereo not given), the pIC50 in assay [1] was under 3.60. The Activity in assay [2] turned out to be 19%.

`COc1ccc(CCNCc2cccc3ccccc23)cc1`: in assay [1], the pIC50 is 3.62. In assay [2], the Activity is 100%.

In assay [1], `COc1ccc(CCN(C)CCN2c3ccccc3CCc3ccccc32)cc1` showed a pIC50 of 4.77. Besides, the Activity amounted to 49% in assay [2] and 35% in assay [3].

`CN(C)CCCN1c2ccccc2Sc2ccc(Cl)cc21` [CHLORPROMAZINE] showed a pIC50 in assay [1] of 4.96.

For `COc1ccc(CCN(C)CCCN2c3ccccc3Sc3ccc(Cl)cc32)cc1`, the Activity in assay [2] is on record as 71%.

On to `COc1ccc(CN(C)CCCn2c3ccccc3c3ccccc32)cc1`, for which the Activity in assay [2] came out at 17%.

For `COc1ccc(CCN(C)CCC=C2c3ccccc3CCc3ccccc32)cc1`, the negative-log IC50 (pIC50) in assay [1] is 5.00. Further, the Activity in assay [2] was 10%.

Compound `COc1ccc(CCNCCNc2cccc3ccccc23)cc1OC` had a pIC50 in assay [1] of 3.95. Moreover, in assay [2], the Activity is recorded as 65%.

On to `COc1ccc(CCN(C)CCCN2c3ccccc3Oc3ccccc32)cc1`, for which the Activity in assay [2] is 25%; in assay [3], 43%.

`COc1ccc(CCN(Cc2ccccc2)c2ccccn2)cc1` had a pIC50 in assay [1] of under 3.60. In addition, in assay [2], the Activity came out at 85%.

The compound `COc1ccc(CCN(C)CCCN2c3ccccc3CCc3ccccc32)cc1OC` gave a negative logarithm of the IC50 (pIC50) in assay [1] of 4.51. For the same compound, the Activity in assay [2] is listed as 73%.

As for `COc1ccc(CCN(C)CCN2c3ccccc3Sc3ccccc32)cc1OC`, in assay [2], the Activity worked out at 72%.

In assay [1], `COc1ccc(CCN(C)CCn2c3ccccc3c3ccccc32)cc1` had a pIC50 of 5.22. Besides, the results for the Activity in assay [2] and in assay [3] were 9% and 55%, respectively.

`COc1ccc(CCN2[C@H](C)CN(CCCn3c4ccccc4c4ccccc43)C[C@@H]2C)cc1OC`: the negative-log IC50 (pIC50) in assay [1] is 3.85. The Activity in assay [2] was found to be 35%.

Take `COc1ccc(CCN(C)CCN2c3ccccc3CCc3ccccc32)cc1OC`: the Activity is 30% in assay [2] and 58% in assay [3].

`COc1ccc(CCN(C)CCCN(c2ccccc2)c2ccccc2)cc1OC`: the Activity in assay [2] came to 59%.

For `COc1ccc(CCN(C)CCCn2ccc3ccccc32)cc1`, in assay [1], the negative-log IC50 (pIC50) was 4.68. The Activity in assay [2] is given as 84%.

Regarding `COc1ccc(Cn2c3ccccc3c3ccccc32)cc1`, in assay [1], the negative-log IC50 (pIC50) was 3.81. The figures for the Activity in assay [2] and in assay [3] were 14% and 30%, respectively.

`COc1ccc(CCN2[C@H](C)CN(CCCN3c4ccccc4Oc4ccccc43)C[C@@H]2C)cc1`: the negative logarithm of the IC50 (pIC50) in assay [1] was 4.37. Further, the Activity in assay [2] is reported as 10%.

In the case of `COc1ccc(CCN2CCCn3c4c(c5ccccc53)CCCC42)cc1` (stereo not given), in assay [1], the pIC50 is 4.82. In addition, the Activity in assay [2] came to 25%.

Compound `COc1ccc(CCN(C)CCCN2Cc3ccccc3CCc3ccccc32)cc1` had a negative-log IC50 (pIC50) in assay [1] of 4.77. Further, the Activity in assay [2] is 8%; in assay [3], 2%.

In assay [1], `COc1ccc(CCNCCCNC2c3ccccc3CCc3ccccc32)cc1` gave a negative-log IC50 (pIC50) of 4.77.

Turning to `COc1ccc(CC(=O)N(C)CCCN2c3ccccc3CCc3ccccc32)cc1`, the pIC50 in assay [1] is 3.97. Further, the Activity in assay [2] turned out to be 69%.

On to `COc1ccc(CCN(C)CCCN2c3ccccc3Sc3ccc(Cl)cc32)cc1OC`, for which the pIC50 in assay [1] is 4.92. The Activity in assay [2] is recorded as 31%; in assay [3], 18%.

The compound `COc1ccc(CCNCc2cccc3ccccc23)cc1OC` had a negative-log IC50 (pIC50) in assay [1] of 4.02. Further, the Activity in assay [2] is on record as 86%.

For the compound `COc1ccc(CCN(C)CCCN2c3ccccc3CCc3ccccc32)cc1`, the Activity in assay [2] was determined as 36%; in assay [3], 30%.

Take `COc1ccc(CCN(C)CCCN2C(=O)COc3ccccc32)cc1`: the negative-log IC50 (pIC50) in assay [1] is 4.42.

In assay [1], `COc1ccc(CN2C(=O)COc3ccccc32)cc1` gave a negative logarithm of the IC50 (pIC50) of under 3.60. Also, the Activity in assay [2] worked out at 100%.

In the case of `COc1ccc(CCN(C)C(F)(F)C(F)(F)C(F)(F)C(F)(F)n2c3ccccc3c3ccccc32)cc1`, in assay [1], the pIC50 is under 3.60. The Activity in assay [2] is reported as 80%.

With `COc1ccc(CCN(C)CCC=C2c3ccccc3CCc3ccccc32)cc1OC`, the negative-log IC50 (pIC50) in assay [1] was 5.00. Also, the Activity in assay [2] is 79%.

For the compound `COc1ccc(CCN(C)CCCn2c3ccccc3c3ccccc32)cc1OC`, the pIC50 in assay [1] is 4.85. Moreover, the Activity is listed as 24% in assay [2] and 41% in assay [3].

With `COc1cc(CCN(C)CCCn2c3ccccc3c3ccccc32)c(OC)cc1CCN(C)CCCn1c2ccccc2c2ccccc21`, in assay [5], the inhibition result is “Active”. In addition, in assay [1], the pIC50 is 5.00. For the same compound, the Activity in assay [2] was found to be 7%.

The compound `CN(C)CCCN1c2ccccc2CCc2ccccc21` [IMIPRAMINE] had a pIC50 in assay [1] of 5.30. Also, the Activity in assay [2] is listed as 15%; in assay [3], 16%.

In assay [1], `COc1ccc(Cn2c(=O)c3ccccc3n(Cc3ccc(OC)cc3)c2=O)cc1` gave a pIC50 of under 3.60. The Activity in assay [2] came out at 4%.

For `COc1ccc(CCNCCCNC2c3ccccc3CCc3ccccc32)cc1OC`, the pIC50 in assay [1] was 4.41. Further, in assay [2], the Activity is 43%.
